Assay results of several laboratories.
Protocols differ between the studies behind these lines.
Target: Serine/threonine-protein kinase N2 (PKN2, Homo sapiens, UniProt Q16513)

| Structure (SMILES) | assay | system | conditions | quantity | value |
| --- | --- | --- | --- | --- | --- |
| CO[C@H]1CC[C@H](CNc2ccc(S(=O)(=O)NC(=O)c3ccc(N4CCN(CC5=C(c6ccc(Cl)cc6)CC(C)(C)CC5)CC4)cc3Oc3cnc4[nH]ccc4c3)cc2[N+](=O)[O-])CC1 | cell-free assay, competition with immobilised ligand | – | 1 µM | remaining binding | 97% |
| Cc1ccc(C(=O)Nc2ccc(CN3CCN(C)CC3)c(C(F)(F)F)c2)cc1C#Cc1cnc2cccnn12 | enzyme activity, inhibitor | – | 23.5 nM | remaining activity | 99% |
| Cc1sc(C(=O)NC2COC2)cc1-n1cc(NC(=O)Nc2c(F)cccc2Cl)cn1 | enzyme activity, inhibitor | – | 10 µM | remaining activity | 87.1% |
| c1ccc(CNc2nc(N3CCOc4ccccc43)nc3c2CCCC3)cc1 | target engagement in cells, inhibitor, chemoproteomics | – | 20 mM | inhibition | 9.1% |
| CNc1cc(Oc2cc(C(=O)Nc3cc(N4CCN(C)CC4)cc(C(F)(F)F)c3)ccc2C)ncn1 | target engagement in cells, inhibitor, chemoproteomics | Huh-7 | 1 µM | inhibition | -99.7% |
| CCCS(=O)(=O)Nc1ccc(F)c(C(=O)c2c[nH]c3ncc(-c4ccc(Cl)cc4)cc23)c1F | enzyme activity, inhibitor | – | 1 µM | inhibition | < 10% |
| Cc1ccc(Nc2nccc(N(C)c3ccc4c(C)n(C)nc4c3)n2)cc1S(N)(=O)=O | enzyme activity, inhibitor | – | 10 µM | inhibition | 34% |
| O=C1NC(=O)c2cc(Nc3ccc(F)cc3)c(Nc3ccc(F)cc3)cc21 | cell-free assay | – | 0.5 µM | remaining signal | 102% |
| CNC(=O)c1cc(Oc2ccc(NC(=O)Nc3ccc(Cl)c(C(F)(F)F)c3)cc2)ccn1 | enzyme activity, inhibitor | – | 0.3 µM | inhibition | 10% |
| c1cnn2ncc(-c3ccnc(N4CCC45COC5)n3)c2c1 | binding | – | 1 µM | remaining binding | 89% |
| CCS(=O)(=O)c1cc2cc(C[C@@](O)(CC(C)(C)c3ccc(F)cc3C(N)=O)C(F)(F)F)[nH]c2cn1 | cell-free assay, competition with immobilised ligand | – | 1 µM | remaining binding | 85% |
| CCN(CC)c1ccc(C2=NNC(=O)CC2C)cc1[N+](=O)[O-] (stereo not shown) | enzyme activity, inhibitor | – | 10 µM | remaining activity | 94% |
| Cn1c(=O)n(-c2ccc(C(C)(C)C#N)cc2)c2c3cc(-c4cnc5ccccc5c4)ccc3ncc21 | enzyme activity, inhibitor | – | 10 µM | remaining activity | 74% |
| Cc1cnc(NC2CCOCC2)nc1-n1cnc(C(=O)NC(CN)c2cc(F)cc(Cl)c2)c1 (stereo not shown) | enzyme activity, inhibitor, radiometric | – | 1 µM | remaining activity | 63% |
| O=C(Nc1cnn(-c2csc(C(=O)NC3COC3)c2)c1)Nc1ccccc1Cl | enzyme activity, inhibitor | – | 5 µM | remaining activity | 112% |
| O=c1nc(-c2ccccn2)sc2ccccc12 | binding, competition with immobilised ligand | – | 1 µM | remaining binding | 100% |
| CNCc1ccc(-c2cc(-c3nc(-c4ccc(S(=O)(=O)C(C)C)cc4)cnc3N)on2)cc1 | enzyme activity, inhibitor | – | 2 µM | inhibition | 82% |

| Structure (SMILES) | assay | system | conditions | quantity | value |
| --- | --- | --- | --- | --- | --- |
| Cc1ccc(C(=O)NCc2ccsc2)cc1C#Cc1cn(C(C)C)c2ncnc(N)c12 | enzyme activity, inhibitor | – | 1 µM | activity vs control | 113% |
| CC(C)(C)C(=O)c1sc(NC2CCCCC2)nc1N | enzyme activity, inhibitor | – | 10 µM | remaining activity | 95% |
| O=C1Nc2ccc(Cl)cc2C1=Cc1cc(Cl)c(O)c(Cl)c1 | cell-free assay | – | 0.5 µM | remaining signal | 114% |
| COc1cc(-c2cc(-c3ccc(N4CCNCC4)cc3)cnc2C)cc(OC)c1OC | enzyme activity, inhibitor | – | 1 µM | inhibition | 1% |
| CCN(CC)CCNC(=O)c1c(C)[nH]c(/C=C2\C(=O)Nc3ccc(F)cc32)c1C | enzyme activity, inhibitor | – | 0.3 µM | inhibition | 24% |
| CNC(=O)Nc1ccc2c(c1)CC[C@@]21OC(=O)N(CC(=O)N(Cc2ccc(F)cc2)[C@@H](C)C(F)(F)F)C1=O | cell-free assay, competition with immobilised ligand | – | 1 µM | remaining binding | 97% |
| CCCOc1ccc(OC)c(F)c1C(=O)c1ccc(C(=O)N[C@@H]2CNC[C@H]2NC(=O)c2ccc3[nH]ncc3c2)cc1 | enzyme activity, inhibitor | – | 10 µM | remaining activity | -1% |
| COc1cc(Nc2cnc(C#N)c(O[C@H](C)CN(C)C)n2)ncc1-c1cnn(C)c1 | enzyme activity, inhibitor, radiometric | – | 10 µM | remaining activity | 86% |
| Cn1c2c(Cl)c(Cl)ccc2c2cc[nH]c(=O)c21 | thermal stability, DSF | – | 10 µM | ΔTm | 1.3 °C |
| Cc1cc(-n2nc(Cc3cc(F)cc(C(F)(F)F)c3)nc2C)ccc1C(N)=O | cell-free assay, competition with immobilised ligand | – | 1 µM | remaining binding | 100% |
| Cn1c2c(c3ccc(Cl)c(Cl)c31)C(C#N)C(C)(C)NC2=O (stereo not shown) | thermal stability, DSF | – | 10 µM | ΔTm | 1.3 °C |
| O=C(Nc1cnc(Oc2ccc(F)cc2)nc1)N1CCc2ncccc2[C@@H]1c1ccc(F)cc1 | cell-free assay, competition with immobilised ligand | – | 1 µM | remaining binding | 78% |
| CC(C)(C)c1nc(-c2cccc(NS(=O)(=O)c3c(F)cccc3F)c2F)c(-c2ccnc(N)n2)s1 | enzyme activity, inhibitor, radiometric | – | 1 µM | remaining activity | 78% |
| CC(C)CC(=O)N1CCc2nc(-c3ccc(Br)cc3)nc(N(C)Cc3ccccc3)c2C1 | cell-free assay, competition with immobilised ligand | – | 0.1 µM | remaining binding | 80% |
| CN(c1ncccc1CNc1nc(Nc2ccc3c(c2)CC(=O)N3)ncc1C(F)(F)F)S(C)(=O)=O | enzyme activity, inhibitor | – | 1 µM | inhibition | 47% |
| CC1=C(C#N)[C@@H](c2ccc3[nH]nc(C)c3c2)C(C#N)=C(c2ccc(Cl)cc2)N1 | cell-free assay, competition with immobilised ligand | – | 1 µM | remaining binding | 74.6% |
| Nc1nc(NC2CCCCC2)sc1C(=O)c1ccccc1 | enzyme activity, inhibitor | – | 10 µM | remaining activity | 98% |
